We go through 3 compounds from PMC2219267 (The Journal of General Physiology, 1996).

In experiment [1] the target is T1, band 3 (Homo sapiens, UniProt P02730).
T1 sequence (P02730 1-911): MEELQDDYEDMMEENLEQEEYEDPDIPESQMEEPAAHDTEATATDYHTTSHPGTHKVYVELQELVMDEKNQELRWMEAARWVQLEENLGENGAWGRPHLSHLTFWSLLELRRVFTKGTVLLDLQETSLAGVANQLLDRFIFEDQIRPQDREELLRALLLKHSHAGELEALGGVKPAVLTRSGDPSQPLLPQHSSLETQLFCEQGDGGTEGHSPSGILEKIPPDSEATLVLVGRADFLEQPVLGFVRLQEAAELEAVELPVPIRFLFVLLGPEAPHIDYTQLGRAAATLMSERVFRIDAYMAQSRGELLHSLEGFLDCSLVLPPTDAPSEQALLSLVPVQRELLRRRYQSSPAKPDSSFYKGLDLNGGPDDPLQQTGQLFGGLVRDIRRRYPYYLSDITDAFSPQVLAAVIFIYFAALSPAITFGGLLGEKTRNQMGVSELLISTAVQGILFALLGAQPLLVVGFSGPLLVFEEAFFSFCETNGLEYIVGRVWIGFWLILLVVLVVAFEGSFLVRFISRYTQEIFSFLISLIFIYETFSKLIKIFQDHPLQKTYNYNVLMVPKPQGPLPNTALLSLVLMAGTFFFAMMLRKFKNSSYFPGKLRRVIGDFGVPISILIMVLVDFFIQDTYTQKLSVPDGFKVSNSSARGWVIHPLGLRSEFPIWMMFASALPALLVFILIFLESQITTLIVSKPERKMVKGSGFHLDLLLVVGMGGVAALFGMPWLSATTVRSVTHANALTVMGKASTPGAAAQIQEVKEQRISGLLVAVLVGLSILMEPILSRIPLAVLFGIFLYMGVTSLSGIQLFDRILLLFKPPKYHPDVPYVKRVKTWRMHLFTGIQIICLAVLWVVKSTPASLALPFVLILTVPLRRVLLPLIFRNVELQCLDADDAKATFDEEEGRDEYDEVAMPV
Kind of experiment: 36Cl exchange flux inhibition in red blood cells, Dixon plots. The experiment is classed as cell-based.

Experiment [2] has as its target T1, band 3. Briefly: 125I iodide influx into red blood cells. The format is cell-based. In outline: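 Heparinised human blood was washed three times in 150 KH (150 mM KCl, 24 mM sucrose, 20 mM Hepes, pH 7.2 at 0°C), with white cells aspirated, then held at 50% hematocrit. DIDS-treated cells received a 2 mM DIDS stock. Media mixed sucrose, KCl and KI with 5 mM buffer. Above pHo 11, cells were nystatin-loaded to 300 mM Cl-, and CAPS-buffered media were used.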

As for `O=C(O)CC(O)(CC(=O)O)C(=O)O` [citrate], the “type of inhibition of Cl- flux (Lineweaver-Burk plot)” value in experiment [1] (24 mM citrate, pHo 6.8, sucrose replacing Cl-) was “mixed inhibition”. Further, the “y intercept of Dixon slope vs 1/[Clo] (citrate)” value in experiment [1] (pHo 6.8) is 0.00017 kg Hb·s·mmol-1·mM-1; in experiment [1] (pHo 8.0), 0.0001 kg Hb·s·mmol-1·mM-1.

For the compound `O=S(=O)(O)c1cc(N=C=S)ccc1C=Cc1ccc(N=C=S)cc1S(=O)(=O)O` [DIDS, 4,4'-diisothiocyano-stilbene-2,2'-disulfonate], the “I- influx in DIDS-treated cells as % of value in control cells” value in experiment [2] (all pH except 11.5) is recorded as “less than 10%”. Further, the “DIDS-insensitive I- flux as % of control flux” value in experiment [2] (pH 11.5, very scattered values) is listed as “up to 25%”.

For the compound `O=S(=O)(O)CCCNC1CCCCC1` [CAPS, 3-[cyclohexylamino]-l-propanesulfonic acid], in experiment [1] (pHo ~12, compared with data obtained without buffer), the “effect of buffer on anion transport or on KoI” value is “does not show any inhibitory effects”.
